# The source made the active and inactive calls. No cut-off for these calls is given here.
# Columns and labels:
# MONO-MAC-6 [1] = experiment: Upregulation of CXCL10 mRNA expression level in LPS-stimulated human MONO-MAC-6 cells at 5 uM preincubated for 30 mins followed by LPS stimulation measured after 4 hrs by oligonucleotide array hybridization assay (reference value: 3.07); assay type: functional
# MONO-MAC-6 [2] = experiment: Upregulation of CCL20 mRNA expression level in LPS-stimulated human MONO-MAC-6 cells at 5 uM preincubated for 30 mins followed by LPS stimulation measured after 2 hrs by oligonucleotide array hybridization assay (reference value: 2.87); assay type: functional
# MONO-MAC-6 [3] = experiment: Downregulation of PTX3 mRNA expression level in human MONO-MAC-6 cells at 5 uM incubated for 30 mins measured after 2 hrs by oligonucleotide array hybridization assay relative to control; assay type: functional
# Procedure, shortened: (§1)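 Total RNA was isolated, transcribed and labeled with DY-647 dye, then co-hybridized with DY-548-labeled cDNA from untreated cells on an inflammation oligonucleotide chip (780 gene probes). Differential expression >1.5 was taken as significant.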
# MONO-MAC-6 [4] = experiment: Upregulation of CCL4 mRNA expression level in LPS-stimulated human MONO-MAC-6 cells at 5 uM preincubated for 30 mins followed by LPS stimulation measured after 2 hrs by oligonucleotide array hybridization assay (reference value: 5.78); assay type: functional
# MONO-MAC-6 [5] = experiment: Upregulation of PTGS2 mRNA expression level in LPS-stimulated human MONO-MAC-6 cells at 5 uM preincubated for 30 mins followed by LPS stimulation measured after 1 hr by oligonucleotide array hybridization assay (reference value: 1.01); assay type: functional
# MONO-MAC-6 [6] = experiment: Downregulation of CCL20 mRNA expression level in human MONO-MAC-6 cells at 5 uM incubated for 30 mins measured after 4 hrs by oligonucleotide array hybridization assay relative to control; assay type: functional; procedure, shortened: as §1
# MONO-MAC-6 [7] = experiment: Downregulation of CCL4 mRNA expression level in human MONO-MAC-6 cells at 5 uM incubated for 30 mins measured after 6 hrs by oligonucleotide array hybridization assay relative to control; assay type: functional; procedure, shortened: as §1
# MONO-MAC-6 [8] = experiment: Downregulation of CXCL2 mRNA expression level in LPS-stimulated human MONO-MAC-6 cells at 5 uM preincubated for 30 mins followed by LPS stimulation measured after 6 hrs by qRT-PCR method (reference value: 5.22); assay type: functional
# MONO-MAC-6 [9] = experiment: Downregulation of TNFalpha mRNA expression level in human MONO-MAC-6 cells at 5 uM incubated for 30 mins measured after 2 hrs by qRT-PCR method relative to control; assay type: functional
# [10] = biological target: T1, Acid ceramidase (Homo sapiens) (UniProt Q13510); experiment: Inhibition of acid ceramidase in human PBMC assessed as ratio of C16-ceramide/lipid phosphate level at 10 uM incubated for 30 mins measured after 4 hrs by HPLC method; assay type: cell-based
# T1 sequence (whole entry): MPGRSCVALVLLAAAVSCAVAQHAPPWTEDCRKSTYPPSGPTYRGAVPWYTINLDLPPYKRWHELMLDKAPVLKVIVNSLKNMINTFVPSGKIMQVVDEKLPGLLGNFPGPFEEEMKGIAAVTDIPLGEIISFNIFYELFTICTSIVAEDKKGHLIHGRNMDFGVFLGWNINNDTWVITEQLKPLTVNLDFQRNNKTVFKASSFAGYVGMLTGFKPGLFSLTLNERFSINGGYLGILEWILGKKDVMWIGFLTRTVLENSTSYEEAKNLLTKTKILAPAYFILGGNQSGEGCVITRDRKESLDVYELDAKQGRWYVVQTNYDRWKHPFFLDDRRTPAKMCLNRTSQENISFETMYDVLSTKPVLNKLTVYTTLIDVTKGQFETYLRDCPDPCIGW
# Procedure, shortened: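 Human macrophages from primary culture were preincubated 30 min with 10 µM compound. They were then stimulated 4 h with mmLDL (54 µg/mL), TNFalpha (3 ng/mL) or exogenous C6-ceramide (10 µM), or left unstimulated. Individual ceramide species (C16 and C24:1) were quantified in the cell lipid extracts.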
# MONO-MAC-6 [11] = experiment: Downregulation of CXCL2 mRNA expression level in human MONO-MAC-6 cells at 5 uM incubated for 30 mins measured after 6 hrs by oligonucleotide array hybridization assay relative to control; assay type: functional; procedure, shortened: as §1
# MONO-MAC-6 [12] = experiment: Decrease in inflammation-related genes in LPS-stimulated human MONO-MAC-6 cells preincubated for 30 mins followed by LPS stimulation measured after 6 hrs by microarray analysis; assay type: functional, cell-based; procedure, shortened: as §1
# MONO-MAC-6 [13] = experiment: Downregulation of CXCL3 mRNA expression level in LPS-stimulated human MONO-MAC-6 cells at 5 uM preincubated for 30 mins followed by LPS stimulation measured after 1 hr by oligonucleotide array hybridization assay (reference value: 1.18); assay type: functional; procedure, shortened: as §1
# MONO-MAC-6 [14] = experiment: Upregulation of IL23A mRNA expression level in LPS-stimulated human MONO-MAC-6 cells at 5 uM preincubated for 30 mins followed by LPS stimulation measured after 2 hrs by qRT-PCR method (reference value: 1.39); assay type: functional
# MONO-MAC-6 [15] = experiment: Downregulation of CCL20 mRNA expression level in human MONO-MAC-6 cells at 5 uM incubated for 30 mins measured after 6 hrs by oligonucleotide array hybridization assay relative to control; assay type: functional; procedure, shortened: as §1
# MONO-MAC-6 [16] = experiment: Upregulation of TNFalpha mRNA expression level in LPS-stimulated human MONO-MAC-6 cells at 5 uM preincubated for 30 mins followed by LPS stimulation measured after 2 hrs by qRT-PCR method (reference value: 3.10); assay type: functional
# MONO-MAC-6 [17] = experiment: Downregulation of IL-6 mRNA expression level in human MONO-MAC-6 cells at 5 uM incubated for 30 mins measured after 6 hrs by qRT-PCR method relative to control; assay type: functional
# MONO-MAC-6 [18] = experiment: Upregulation of CXCL2 mRNA expression level in LPS-stimulated human MONO-MAC-6 cells at 5 uM preincubated for 30 mins followed by LPS stimulation measured after 4 hrs by qRT-PCR method (reference value: 16.41); assay type: functional
# MONO-MAC-6 [19] = experiment: Upregulation of CCL20 mRNA expression level in LPS-stimulated human MONO-MAC-6 cells at 5 uM preincubated for 30 mins followed by LPS stimulation measured after 4 hrs by oligonucleotide array hybridization assay (reference value: 10.69); assay type: functional
# MONO-MAC-6 [20] = experiment: Downregulation of PTGS2 mRNA expression level in human MONO-MAC-6 cells at 5 uM incubated for 30 mins measured after 6 hrs by oligonucleotide array hybridization assay relative to control; assay type: functional; procedure, shortened: as §1
# MONO-MAC-6 [21] = experiment: Downregulation of IL23A mRNA expression level in human MONO-MAC-6 cells at 5 uM incubated for 30 mins measured after 2 hrs by qRT-PCR method relative to control; assay type: functional
# MONO-MAC-6 [22] = experiment: Upregulation of CXCL3 mRNA expression level in human MONO-MAC-6 cells at 5 uM incubated for 30 mins measured after 1 hr by oligonucleotide array hybridization assay relative to control; assay type: functional
smiles,measurement,setting,value
COc1ccc(CCN(C)CCCn2c3ccccc3c3ccccc32)cc1,fold change (FC),MONO-MAC-6 [1],1.01
same,fold change (FC),MONO-MAC-6 [2],2.7
same,fold change (FC),MONO-MAC-6 [3],1.61
same,fold change (FC),MONO-MAC-6 [4],3.09
same,fold change (FC),MONO-MAC-6 [5],1.1
same,fold change (FC),MONO-MAC-6 [6],1.4
same,fold change (FC),MONO-MAC-6 [7],7.41
same,fold change (FC),MONO-MAC-6 [8],1.01
same,fold change (FC),MONO-MAC-6 [9],3.78
same,Ratio,[10],0.38
same,fold change (FC),MONO-MAC-6 [11],5.44
same,Activity,MONO-MAC-6 [12],Active
same,fold change (FC),MONO-MAC-6 [13],1.24
same,fold change (FC),MONO-MAC-6 [14],1.87
same,fold change (FC),MONO-MAC-6 [15],5.68
same,fold change (FC),MONO-MAC-6 [16],1.34
same,fold change (FC),MONO-MAC-6 [17],46.64
same,fold change (FC),MONO-MAC-6 [18],8.28
same,fold change (FC),MONO-MAC-6 [19],4.54
same,fold change (FC),MONO-MAC-6 [20],2.23
same,fold change (FC),MONO-MAC-6 [21],1.24
same,fold change (FC),MONO-MAC-6 [22],1.46

# — ChEMBL document CHEMBL4152184, “NB 06: From a simple lysosomotropic aSMase inhibitor to tools for elucidating the role of lysosomes in signaling apoptosis and LPS-induced inflammation” (Eur J Med Chem, 2018)
